# In ChEMBL document CHEMBL4819033, “Synthesis of Bioactive Diarylheptanoids from Alpinia officinarum and Their Mechanism of Action for Anticancer Properties in Breast Cancer Cells” (J Nat Prod, 2021):
# Active and inactive are the calls of the source. No cut-off for these calls is given here.
# Columns and labels:
# MCF7 [1] = experiment: Antiproliferative activity against human MCF7 cells assessed as reduction in cell viability after 72 hrs by MTT assay; assay type: functional, cell-based; details: for IC50: MCF7, 72 h
# In short: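 MCF-7 cells (DMEM, 10% FBS, 37 °C, 5% CO2) seeded 5 × 10³/well, left overnight, then exposed to compounds (0−50 μM) for 72 h. MTT added to 0.5 mg/mL final; formazan solubilised overnight with 10% SDS in 0.01 N HCl, absorbance at 570 nm. IC50 taken relative to vehicle (0.1% DMSO) as 100% survival. Triplicate determinations, three independent experiments; paclitaxel as positive control.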
# MCF7 [2] = experiment: Induction of lysosomal membrane permeabilization in human MCF7 cells after 6 hrs by AO staining based flow cytometry; assay type: functional, cell-based; details: dose 5-10 µM
# In short: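 MCF-7 cells treated at 5 or 10 μM (0−10 μM) for various periods, washed with PBS, then stained with acridine orange (10 μM, 15 min, 37 °C) and analysed by flow cytometry. LMP measured from green-channel MFI at 6 h as fold of vehicle; five repeats in triplicate.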
# [3] = Antiproliferative activity against human INT-407 cells assessed as reduction in cell viability up to 50 uM after 72 hrs by MTT assay; assay type: cell-based; details: intestine 407, 72 h
# In short: (§1)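 U2-OS (ATCC) or INT-407 cells, cultured in DMEM with 10% FBS at 37 °C, 5% CO2, assayed by MTT reduction under the conditions used for MCF-7: 72 h exposure, absorbance at 570 nm, viability relative to 0.1% DMSO vehicle control; INT-407 tested up to 50 μM.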
# MCF7 [4] = experiment: Induction of ROS generation in human MCF7 cells at 5 to 10 uM incubated for 6 hrs by DCFH-DA dye based flow cytometric analysis; assay type: functional, cell-based; details: dose 5-10 µM
# In short: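 MCF-7 cells (1 × 10⁵/well) loaded with DCFH-DA (10 μM, 30 min), washed, then exposed to 5 or 10 μM for various periods (6 h quantified); H2O2 100 μM as positive control. DCF green fluorescence (ex 480/em 530 nm) read by flow cytometry, expressed as fold of vehicle. Three repeats in triplicate.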
# MCF7 [5] = experiment: Induction of cell cycle arrest in human MCF7 cells assessed as accumulation at G2 phase at 5 to 10 uM incubated for 24 hrs by propidium iodide/RNase A staining based flow cytometry; assay type: functional; details: dose 5-10 µM
# In short: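 For the cell cycle, MCF-7 cells were exposed to vehicle, 5 or 10 μM for 24 h, stained with PI/RNase in 0.1% sodium citrate containing Triton X-100, and phase distribution was quantified by flow cytometry. Three experiments, each in triplicate.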
# MCF7 [6] = experiment: Induction of apoptosis in human MCF7 cells assessed as increase in sub-G1 cell population at 10 uM after 48 hrs by propidium iodide/RNase A staining based flow cytometric analysis (reference value: 5.4 +/- 2.1 %); assay type: functional
# MCF7 [7] = experiment: Inhibition of colony formation in human MCF7 cells incubated for 10 days by crystal violet staining based assay; assay type: functional, cell-based; details: dose 1-5 µM, time 10.0 day
# In short: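 Clonogenic survival: MCF-7 cells, 1 × 10³ per well, seeded overnight, then grown with 1, 2.5 or 5 μM in complete medium for 10 days. Colonies fixed with MeOH, stained with 0.5% crystal violet in 1:1 MeOH–water, counted. Surviving fraction corrected for plating efficiency, relative to vehicle; triplicates, three repeats.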
# MCF7 [8] = experiment: Induction of mitochondrial membrane potential loss in human MCF7 cells incubated for 6 hrs by JC1 staining based flow cytometry; assay type: functional, cell-based; details: dose 5-10 µM
# In short: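 JC-1 assay: MCF-7 cells (1 × 10⁵/well) treated at 5 or 10 μM (legend gives 6 h, methods 8 h), stained with JC-1 (5 μg/mL) for 30 min, trypsinised, and analysed by flow cytometry. MMP loss scored from the drop in red fluorescence MFI as fold of vehicle; CCCP 10 μM as positive control. Five repeats in triplicate.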
# U2OS = experiment: Antiproliferative activity against human U2OS cells assessed as reduction in cell viability after 72 hrs by MTT assay; assay type: functional, cell-based; in short: as §1
# MCF7 [9] = experiment: Induction of ROS generation in human MCF7 cells at 5 to 10 uM up to 3 hrs by DCFH-DA dye based flow cytometric analysis; assay type: functional, cell-based; details: dose 5-10 µM, time hrs <=3
# MCF7 [10] = experiment: Induction of lysosomal membrane permeabilization in human MCF7 cells at 5 to 10 uM […] by AO staining based flow cytometry; assay type: functional, cell-based; details: dose 5-10 µM
# MCF7 [11] = experiment: Induction of apoptosis in human MCF7 cells assessed as increase in sub-G1 cell population at 5 uM after 48 hrs by propidium iodide/RNase A staining based flow cytometric analysis (reference value: 5.4 +/- 2.1 %); assay type: functional
IC50 (MCF7 [1]),IC50 (U2OS),SMILES,Activity (MCF7 [1]),Activity (MCF7 [2]),Activity [3],Activity (MCF7 [4]),Activity (MCF7 [5]),Activity (MCF7 [6]),inhibition (MCF7 [7]),Activity (MCF7 [8]),Activity (MCF7 [9]),Activity (MCF7 [10]),Activity (MCF7 [11])
> 50 µM,–,COc1cc(CC[C@@H](O)CC(=O)CCc2ccccc2)ccc1O,Dose-Dependent Effect,–,–,–,–,–,–,–,–,–,–
3.9 µM,10.7 µM,COc1cc(CC/C=C/C(=O)CCc2ccccc2)ccc1O,Dose-Dependent Effect,Dose-Dependent Effect,Non-Toxic,Active,Active,27.5%,Dose-Dependent Effect,Dose-Dependent Effect,inactive,inactive,16.3%
> 50 µM,–,COc1cc(CC[C@H](O)CC(=O)CCc2ccccc2)ccc1O,Dose-Dependent Effect,–,–,–,–,–,–,–,–,–,–
